One may read the IC50 as the concentration that gives 50% inhibition.

Results on 15 compounds are retold here after ChEMBL document CHEMBL2062414, “Selected chromone derivatives as inhibitors of monoamine oxidase” (Bioorg Med Chem Lett, 2012).

In one data set the target is T1, Amine oxidase [flavin-containing] B (Homo sapiens, UniProt P27338).
T1 sequence (P27338 whole entry): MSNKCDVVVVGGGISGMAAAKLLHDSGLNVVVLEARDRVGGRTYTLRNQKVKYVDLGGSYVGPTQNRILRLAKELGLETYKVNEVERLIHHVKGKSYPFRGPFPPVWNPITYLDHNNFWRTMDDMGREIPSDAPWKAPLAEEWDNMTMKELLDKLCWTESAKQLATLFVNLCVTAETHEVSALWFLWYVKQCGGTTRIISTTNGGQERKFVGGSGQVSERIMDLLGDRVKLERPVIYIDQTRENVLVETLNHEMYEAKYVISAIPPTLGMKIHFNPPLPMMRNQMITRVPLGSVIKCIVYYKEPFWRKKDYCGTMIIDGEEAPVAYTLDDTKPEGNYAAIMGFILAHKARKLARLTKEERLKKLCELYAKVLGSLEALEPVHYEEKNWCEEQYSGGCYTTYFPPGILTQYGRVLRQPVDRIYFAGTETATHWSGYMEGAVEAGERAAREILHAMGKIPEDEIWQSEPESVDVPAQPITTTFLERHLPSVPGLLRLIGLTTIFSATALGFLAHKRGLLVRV
Put plainly: Reversible inhibition of recombinant human MAO-B assessed as recovered enzyme activity measuring residual rate of 4-hydroxyquinoline formation at 10 times IC50 preincubated for 30 mins followed by dilution to 0.1 time IC50 measured after 20 mins.
For the compound `O=C(O)c1coc2ccc(OCc3cccc(Br)c3)cc2c1=O`, the Activity is 68%.

`CC(=O)c1ccc(OCc2cccc(Br)c2)cc1O`: the Activity is on record as 68%.

For the compound `O=C1CC(O)Oc2ccc(OCc3cccc(Br)c3)cc21` (centres undefined), the Activity was 68%.

The next data set concerns the target T1, Amine oxidase [flavin-containing] B. Put plainly: Inhibition of recombinant human MAO-B assessed as inhibition of kynuramine to 4-hydroxyquinoline conversion after 20 mins by fluorometry.
As for `O=C(O)c1coc2ccc(OCc3cccc(Br)c3)cc2c1=O`, the IC50 was found to be 0.0028 µM.

As for `O=Cc1coc2ccc(OCc3cccc(Br)c3)cc2c1=O`, the IC50 is 0.0037 µM.

As to `O=C1CC(O)Oc2cccc(OCc3ccc(Br)cc3)c21` (centres undefined), the IC50 is 44.8 µM.

For `O=Cc1coc2ccccc2c1=O`, the IC50 is 23.5 µM.

On to `O=c1ccoc2ccccc12` [CHROMONE], for which the IC50 was 54.9 µM.

Take `O=c1ccoc2cccc(OCc3ccc(Br)cc3)c12`: the IC50 amounted to 4.34 µM.

On to `COC(=O)c1coc2ccc(OCc3cccc(Br)c3)cc2c1=O`, for which the IC50 was determined as 0.0774 µM.

With `O=c1ccoc2cccc(OCc3ccccc3)c12`, the IC50 was 8.03 µM.

The target of a further data set is T2, Amine oxidase [flavin-containing] A (Homo sapiens, UniProt P21397).
T2 sequence (P21397 whole entry): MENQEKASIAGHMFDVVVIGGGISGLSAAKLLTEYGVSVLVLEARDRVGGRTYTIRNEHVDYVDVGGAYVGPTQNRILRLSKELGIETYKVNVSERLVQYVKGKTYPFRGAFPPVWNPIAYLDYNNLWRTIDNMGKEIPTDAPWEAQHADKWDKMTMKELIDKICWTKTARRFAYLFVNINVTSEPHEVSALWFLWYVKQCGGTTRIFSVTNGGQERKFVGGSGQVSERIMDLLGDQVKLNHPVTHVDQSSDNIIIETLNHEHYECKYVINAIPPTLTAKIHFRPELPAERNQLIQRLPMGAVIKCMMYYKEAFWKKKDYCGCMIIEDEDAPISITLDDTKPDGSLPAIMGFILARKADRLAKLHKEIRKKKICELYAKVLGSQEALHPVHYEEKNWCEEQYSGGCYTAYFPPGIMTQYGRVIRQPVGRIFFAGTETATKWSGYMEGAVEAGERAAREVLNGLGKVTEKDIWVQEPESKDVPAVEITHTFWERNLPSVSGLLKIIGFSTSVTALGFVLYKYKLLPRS
Put plainly: Inhibition of recombinant human MAO-A assessed as inhibition of kynuramine to 4-hydroxyquinoline conversion after 20 mins by fluorometry. Summed up: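 Recombinant human MAO-A was incubated with the mixed MAO-A/B substrate kynuramine. Activity was read fluorometrically as formation of 4-hydroxyquinoline. IC50 values are given as mean ± SD of triplicate determinations.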
Consider `O=C(O)c1coc2ccc(OCc3cccc(Br)c3)cc2c1=O`, for which the IC50 was found to be 1.04 µM.

In the case of `O=Cc1coc2ccc(OCc3cccc(Br)c3)cc2c1=O`, the IC50 is 2.2 µM.

Take `O=C1CC(O)Oc2cccc(OCc3ccc(Br)cc3)c21` (centres undefined): the IC50 worked out at 60.6 µM.

With `O=Cc1coc2ccccc2c1=O`, the IC50 was determined as 28.9 µM.

Regarding `O=c1ccoc2ccccc12` [CHROMONE], the IC50 came to 39.9 µM.

For `O=C1CC(O)Oc2ccc(OCc3cccc(Br)c3)cc21` (centres undefined), the IC50 stood at 1.53 µM.

Take `O=c1ccoc2cccc(OCc3ccc(Br)cc3)c12`: the IC50 was 52.9 µM.

For the compound `COC(=O)c1coc2ccc(OCc3cccc(Br)c3)cc2c1=O`, the IC50 was 6.46 µM.

`O=c1ccoc2cccc(OCc3ccccc3)c12`: the IC50 turned out to be 143 µM.

The species named for the next data set is Homo sapiens. Description: Selectivity ratio of IC50 for recombinant human MAO-A to IC50 for recombinant human MAO-B. In short, it runs like this: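 This is a selectivity index for MAO-B, computed as IC50(MAO-A)/IC50(MAO-B). Both IC50s were measured fluorometrically on recombinant human enzymes as kynuramine conversion to 4-hydroxyquinoline, in triplicate.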
Take `O=C(O)c1coc2ccc(OCc3cccc(Br)c3)cc2c1=O`: the Ratio IC50 amounted to 371.

Regarding `CC(=O)c1c(O)cccc1OCc1ccc(Br)cc1`, the Ratio IC50 is 53.

In the case of `CC(=O)c1ccc(OCc2cccc(Br)c2)cc1O`, the Ratio IC50 amounted to 3950.

For `O=Cc1coc2ccc(OCc3cccc(Br)c3)cc2c1=O`, the Ratio IC50 was 595.

Take `O=C1CC(O)Oc2cccc(OCc3ccc(Br)cc3)c21` (centres undefined): the Ratio IC50 came out at 1.4.

In the case of `O=Cc1coc2ccccc2c1=O`, the Ratio IC50 was 1.

For `O=c1ccoc2ccccc12` [CHROMONE], the Ratio IC50 was determined as 1.

For `O=c1ccoc2cccc(OCc3ccc(Br)cc3)c12`, the Ratio IC50 is 12.

As to `CC(=O)c1cc(OCc2ccc(Br)cc2)ccc1O`, the Ratio IC50 stood at 17.

Turning to `CC(=O)c1c(O)cccc1OCc1cccc(Br)c1`, the Ratio IC50 came out at 17.

Take `COC(=O)c1coc2ccc(OCc3cccc(Br)c3)cc2c1=O`: the Ratio IC50 was found to be 83.

Take `O=c1ccoc2cccc(OCc3ccccc3)c12`: the Ratio IC50 amounted to 18.

Turning to `CC(=O)c1cc(OCc2cccc(Br)c2)ccc1O`, the Ratio IC50 was 34.

On to `CC(=O)c1ccc(OCc2ccc(Br)cc2)cc1O`, for which the Ratio IC50 worked out at 569.
